Compound activity deposited in PubChem BioAssay by several laboratories.
Shown are actives, neighbours in structure and some others; about 3.7% of the full set was active somewhere.
Mdm2 ligase inh = blocks human Mdm2 ubiquitin ligase activity. Q00987. cell-based MDM2 ubiquitination luciferase reporter, 2 h; 0 = plate control, 100 = twice control, blank-subtracted. signal enhancement, % at 5 µM. actives 0.11% (n = 210,000). AID 1230;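 active = signal enhancement of 30% or more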;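 note: luminescence tracks abundance of the self-degrading MDM2-luciferase fusion protein; higher signal means inhibition of MDM2 E3 ligase activity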
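Test system: stable mammalian line carrying autodegrading MDM2–luciferase fusion reporter; quantity: 2000 cells in each well; times: 4 h cell settling then 2 h compound exposure, 37 °C; detection: luminescence with SteadyLite reagent, 15 min at room temperature; evaluation: percent signal gain over controls, blank-subtracted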
CHOP UPR activ = apoptotic UPR (CHOP) activation. actives 0.34% (n = 330,000). AID 449763. activation, % at 10 µM. CHO-CHOP luciferase reporter, luminescence; percent of tunicamycin response over DMSO baseline;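 active = at 10 µM dose, activation of 40% or more, normalized to positive control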;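 note: 100% = tunicamycin at 10 µg/mL and 0% = DMSO alone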
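Evaluation: % reporter activation, DMSO baseline versus tunicamycin full activation; System: CHO-CHOP luciferase reporter cell line; Input: 500 cells/well; Incubation: 6 h compound treatment, 37 °C; Measured by: Steady-Glo luciferase luminescence; Dosing: one dose, 10 µM in 0.5% DMSO; Buffer or medium: F12 medium, 10% FBS; Benchmarks: positive tunicamycin 10 µg/mL, negative DMSO alone.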
Dynein cargo inh = dynein cargo transport inhibition; 3617.4 mouse cells, GR-EGFP nuclear translocation imaging; test concentration mostly 20 µM; stimulated with dexamethasone, 1 µM; active compounds read low; z-score, hits read low; actives 0.47% (n = 220,000);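 active = plate z-score of nuclear minus cytoplasmic receptor signal below a set negative limit, without overly bright fluorescence or cell loss, cut at about -3.5 in these data, passing the limit was not always enough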;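 note: z-score of nuclear minus cytoplasmic ring GR-EGFP intensity difference per well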
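Also added: dexamethasone, 1.0 µM final. Medium: tet-free, stripped-serum medium. Detection: fixed, Hoechst-stained cells imaged at 10x for EGFP. Read-out: nuclear-to-cytoplasmic GR-EGFP distribution per well. Times: induction 48 h, compound 1 h, agonist 30 min.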
Beta2AR agonist = agonists of human beta-2 adrenergic receptor inducing internalization | Am2.2-beta2AR cells, FAP receptor internalization, flow cytometry | response, % (test concentration not listed) | P07550 | actives 0.43% (n = 340,000);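 active = response above a set limit, near 3 SD of response in nonfluorescent compounds, cut at about 42% in these data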
Target sequence (P07550 whole entry, looked up): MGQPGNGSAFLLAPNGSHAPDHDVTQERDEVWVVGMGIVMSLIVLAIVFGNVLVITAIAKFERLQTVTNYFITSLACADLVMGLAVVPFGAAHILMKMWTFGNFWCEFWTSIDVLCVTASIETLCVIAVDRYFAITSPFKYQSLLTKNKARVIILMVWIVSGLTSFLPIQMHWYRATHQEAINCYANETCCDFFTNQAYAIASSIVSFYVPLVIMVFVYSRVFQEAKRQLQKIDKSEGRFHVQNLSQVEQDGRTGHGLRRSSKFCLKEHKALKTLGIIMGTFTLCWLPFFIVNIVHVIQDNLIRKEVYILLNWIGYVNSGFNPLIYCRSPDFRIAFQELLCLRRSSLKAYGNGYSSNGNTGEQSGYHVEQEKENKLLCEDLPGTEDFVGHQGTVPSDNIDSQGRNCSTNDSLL
Mdm2-MdmX inh = human Mdm2/MdmX binding inhibition | O15151+Q00987 | SaOS-2 split-luciferase Mdm2/MdmX complementation, luminescence | inhibition, % at 8 µM | actives 3% (n = 330,000) | AID 485346;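 active = inhibition of at least 50% at 8 µM in the primary screen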
XBP1 UPR activ = adaptive UPR (XBP1) activation; CHO-XBP1 luciferase reporter, IRE1-XBP1 UPR activation, luminescence; percent of tunicamycin response, DMSO as zero; activation, % at 20 µM; actives 0.33% (n = 330,000); AID 463104;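 active = versus positive control, 20 µM dose yields 30% or more activation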;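 note: 100% = tunicamycin at 10 µg/mL and 0% = DMSO only wells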
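Signal: luciferase luminescence; Assay system: CHO-XBP1 luciferase reporter cells; Amount: one thousand reporter cells per well; Dosing: 20 µM single concentration, DMSO 1%; Benchmarks: high control tunicamycin 10 µg/mL final, low control DMSO vehicle only; Schedule: 6 h compound exposure at 37 °C, 5% CO2; Evaluation: percent activation relative to tunicamycin reference.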
Mdm2-MdmX conf = confirmation of human Mdm2/MdmX interaction inhibitors; shares compounds with Mdm2-MdmX inh; Mdm2-MdmX binding, luminescent assay; actives 55% (n = 10,000); inhibition, % at 8 µM; in the data active = inhibition above about 40%
Full FLuc ctr = counter-screen for Mdm2/MdmX inhibitors: full-length luciferase; shares compounds with Mdm2-MdmX inh; SaOS-2 full-length luciferase counterscreen, luminescence; inhibition, % at 8 µM; actives 77% (n = 6,200); AID 504607;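 active = mean inhibition at 8 µM reaching about 37%, which flags the compound as non-specific, limit read from the data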;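 note: p53-null SaOS-2 cells with luciferase driven by a doxycycline-inducible promoter; compound on cells about two nights before reading with doxycycline added after day one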
Active calls of the source: *; · = no result shown.

SMILES	Mdm2 ligase inh	CHOP UPR activ	Dynein cargo inh	Beta2AR agonist	Mdm2-MdmX inh	XBP1 UPR activ	Mdm2-MdmX conf	Full FLuc ctr
CC1CCN(CC(O)CN2c3ccccc3Sc3ccccc32)CC1 (centres undefined)	·	0	·	5	54*	0	16	·
CC(=O)Oc1c(I)cc(I)cc1C(=O)Nc1ccc(Cl)cc1	·	-1	·	26	90*	-5	53*	19
CCOC(=O)N=Nc1c2ccccc2c2nc3no[nH]c3nc12	-5	-4	0.19	26	100*	-6	100*	1
O=C(CCl)NCc1cc(-c2ccc(Cl)cc2)no1	-13	5	-1.2	-10	73*	4	29	66*
CCSc1nc2ccccc2n1CC(N)=O	-20	1	-0.063	10	19	-2	·	·
COC(=O)C1C(O)=C(C=NCc2ccccc2)C(=O)CC1(C)C (centres undefined)	-8	2	0.042	1	4	2	·	·
CCN(CC)C(=O)Cn1cc(C(=O)C(=O)Nc2ccc3c(c2)OCCO3)c2ccccc21	·	4	·	0	29	-4	·	·
O=C(CSc1nc2ccccc2c(=O)n1CCCN1CCOCC1)Nc1ccc(Br)cc1	·	1	·	-9	34	-5	·	·
CSCCC(NC(=O)c1ccc(Cl)cc1Cl)C(=O)NCC(c1cccs1)N(C)C (centres undefined)	·	·	·	-7	·	·	·	·
COc1cccc(C(=O)NCCn2ccc3ccccc32)c1	-15	5	0.13	10	-65	8	·	·
CCOc1ccc(NC(=S)N2CCn3c(nc4ccccc43)C2)cc1	5	0	1.6	·	-9	1	·	·
Cc1cccc2c1-c1sc(C(=O)Nc3ccccc3N3CCN(C)CC3)cc1CO2	·	1	-1.1	24	65*	5	38	68*
CCC1N=C(SC)NC(C)=C1C(=O)c1ccccc1 (centres undefined)	-6	-1	-0.65	-1	15	0	·	·
COC(=O)c1ccc(NS(=O)(=O)c2cc(-c3cc(C)no3)ccc2OC)cc1	·	1	·	-21	46	2	·	·
O=[N+]([O-])c1ccc(-c2cn3c(n2)CCC3)cc1	-10	9	0.51	-4	-7	1	·	·
O=Nc1c(O)n(Cc2c(Cl)cccc2Cl)c2ccccc12	-1	0	-0.66	7	52*	0	33	·
Cc1cccc(C(=O)O/N=C(\N)c2cccc([N+](=O)[O-])c2)c1	-8	3	-0.42	4	40	1	·	·
CCc1ccc(C2=NN(c3ccc(S(N)(=O)=O)cc3)C(c3ccc(F)cc3)C2)cc1 (centres undefined)	-64	-1	-1	12	77*	12	11	·
Nc1ccccc1Sc1c[nH]c2ccccc12	·	5	·	10	14	-3	·	·
CCOc1ccc2[nH]c(=O)c(CN(CCN3CCCC3)C(=S)Nc3ccccc3OCC)cc2c1	8	4	3.9	2	100*	2	17	·
COc1ccc2c(c1OC)C(=O)N1c3ccccc3C(=O)N(c3ccccc3F)C21 (centres undefined)	-45	-1	1.1	24	66*	0	60*	76*
Cc1ccc2nc(NC(=O)CN(C)S(=O)(=O)c3cccc4nsnc34)sc2c1	-18	2	2.9	0	55*	2	69*	58*
COc1ccccc1CN1CCC(CNS(=O)(=O)c2cc(-c3onc(C)c3C)ccc2OC)CC1	·	1	·	11	51*	-5	33	·
Cc1ccc(Cn2c(O)c(N=O)c3ccccc32)cc1	-5	-1	-0.73	2	23	4	·	·
COc1cc(-c2nc(-c3ccc4c(c3)-c3ccccc3S4(=O)=O)c(-c3ccccc3)[nH]2)cc(OC)c1O	-24	21	-0.71	20	77*	13	67*	79*
SMILES	Mdm2 ligase inh	CHOP UPR activ	Dynein cargo inh	Beta2AR agonist	Mdm2-MdmX inh	XBP1 UPR activ	Mdm2-MdmX conf	Full FLuc ctr
CCOC(=O)N/N=C\c1ccc(OC/C=C/c2ccccc2)cc1	·	1	·	0	-32	-5	·	·
COc1cccc(C(=O)Oc2c(Br)cc(Br)cc2/C=N/NC(=O)c2cc(C)[nH]n2)c1	-12	1	1.5	5	59*	2	55*	20
O=C(CSc1nc(-c2cccs2)nc2ccccc12)NC1CCS(=O)(=O)C1 (centres undefined)	·	-1	·	-19	61*	8	1	·
O=S(=O)(Nc1nc2ccccc2nc1Nc1ccc2c(c1)OCO2)c1ccc(F)cc1	-12	-1	-0.5	12	50*	0	27	·
CC(NC(=O)c1cc(F)c(F)cc1Cl)C1CC2CCC1C2 (centres undefined)	·	1	·	-8	8	-2	·	·
COc1cccc(N2CCN(S(=O)(=O)c3cc4c(cc3C)N(C)CCO4)CC2)c1	·	4	·	-6	17	-2	·	·
COc1ccc(Cl)cc1NC(=O)c1nnn(CC(=O)Nc2ccc(OC)c(OC)c2)c1N	·	2	·	21	69*	0	40	32
COc1ccc(C(=O)/C=C/c2ccc(OC)c(Cn3nnc4ccccc43)c2)cc1	-1	3	-1.6	8	62*	-5	43*	68*
COc1ccc(NC(=O)c2ccccc2OCc2ccc(F)cc2)c(OC)c1	·	3	·	-9	18	6	·	·
Cc1cccn2c(CN(C)CCC3CCCCO3)c(C(=O)N3CCCCC3)nc12 (centres undefined)	-11	-3	0.88	2	-2	2	·	·
CN(C)CCN(C)Cc1ccccc1Sc1cccc2ccccc12	-3	4	-3.1	12	64*	2	43*	69*
CCCS(=O)(=O)c1c(S(=O)(=O)CCC)c2c(C)cccn2c1C(N)=O	5	1	1.3	-4	-8	1	·	·
CCN(CC(=O)Nc1ccccc1C(F)(F)F)C(=O)c1oc2ccc(OC)cc2c1C	·	2	·	-7	-13	-3	·	·
COc1ccc(C(=O)O/N=C(\N)c2ccccn2)c(OC)c1	-43	0	-0.1	5	69*	-5	38	·
O=C1NC(Cc2ccc(O)cc2)c2nc3ccc(Cl)cc3c(=O)n2-c2ccc(Cl)cc21 (centres undefined)	·	-1	·	·	19	5	·	·
Cc1cc(C(=O)NCC(=O)OC(C)C(=O)N2CCOCC2)ccc1[N+](=O)[O-] (centres undefined)	·	-1	·	16	-12	0	·	·
